Measured values from ChEMBL document CHEMBL3621107, “Ring fusion strategy for synthesis and lead optimization of sulfur-substituted anthra[1,2-c][1,2,5]thiadiazole-6,11-dione derivatives as promising scaffold of antitumor agents” (Eur J Med Chem, 2015).
pIC50: −log10 of the molar value.

Legend:
Malme-3M = test: Cytotoxicity against human MALME-3M cells assessed as cell growth at 10 uM after 48 hrs by SRB assay relative to control; type: functional; settings: read-out: Activity
How it was run: (§1)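 First-stage NCI-60 screen by the NCI Developmental Therapeutics Program. Each compound was tested once at a single concentration of 10 μM against the 60-cell-line panel. Growth percentage was reported for each cell line.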

M14 = test: Cytotoxicity against human M14 cells assessed as cell growth at 10 uM after 48 hrs by SRB assay relative to control; type: functional; settings: M14, 48 h, read-out: Activity; how it was run: as §1
MDA-MB-435 = test: Cytotoxicity against human MDA-MB-435 cells assessed as cell growth at 10 uM after 48 hrs by SRB assay relative to control; type: functional; settings: MDA-MB-435, 48 h, read-out: Activity
How it was run: (§2)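 First-stage NCI DTP one-dose screen against the 60 human tumour cell line panel. Compounds were tested at a single 10 μM level, and results are given as growth percentage.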

UACC-62 = test: Cytotoxicity against human UACC62 cells assessed as cell growth at 10 uM after 48 hrs by SRB assay relative to control; type: functional; settings: UACC-62, 48 h, read-out: Activity
How it was run: (§3)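 NCI-60 one-dose screen run by NCI DTP: each cell line exposed to a single 10 µM dose, and percentage growth recorded against untreated growth.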

OVCAR-3 = test: Cytotoxicity against human OVCAR3 cells assessed as cell growth at 10 uM after 48 hrs by SRB assay relative to control; type: functional; settings: OVCAR-3, 48 h, read-out: Activity; how it was run: as §2
OVCAR-5 = test: Cytotoxicity against human OVCAR5 cells assessed as cell growth at 10 uM after 48 hrs by SRB assay relative to control; type: functional; settings: OVCAR-5, 48 h, read-out: Activity; how it was run: as §2
SK-OV-3 = test: Cytotoxicity against human SKOV3 cells assessed as cell growth at 10 uM after 48 hrs by SRB assay relative to control; type: functional; settings: SK-OV-3, 48 h, read-out: Activity; how it was run: as §2
786-0 = test: Cytotoxicity against human 786-0 cells assessed as cell growth at 10 uM after 48 hrs by SRB assay relative to control; type: functional; settings: 786-0, 48 h, read-out: Activity; how it was run: as §1
A498 = test: Cytotoxicity against human A498 cells assessed as cell growth at 10 uM after 48 hrs by SRB assay relative to control; type: functional; settings: A498, 48 h, read-out: Activity; how it was run: as §1
SN12C = test: Cytotoxicity against human SN12C cells assessed as cell growth at 10 uM after 48 hrs by SRB assay relative to control; type: functional; settings: read-out: Activity; how it was run: as §2
TK-10 = test: Cytotoxicity against human TK10 cells assessed as cell growth at 10 uM after 48 hrs by SRB assay relative to control; type: functional; settings: TK-10, 48 h, read-out: Activity; how it was run: as §3
T47D = test: Cytotoxicity against human T47D cells assessed as cell growth at 10 uM after 48 hrs by SRB assay relative to control; type: functional; settings: read-out: Activity; how it was run: as §3
MDA-MB-468 = test: Cytotoxicity against human MDA-MB-468 cells assessed as cell growth at 10 uM after 48 hrs by SRB assay relative to control; type: functional; settings: MDA-MB-468, 48 h, read-out: Activity; how it was run: as §2
PC-3 [1] = test: Cytotoxicity against human PC3 cells after 48 hrs by SRB assay; type: functional, cell-based; settings: PC-3, 48 h
How it was run: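 Second-stage NCI-60 panel run by the NCI Developmental Therapeutics Program, covering nine tumour subpanels. Five concentrations were tested: 0.01, 0.1, 1, 10 and 100 μM. Percentage growth at each level was plotted against log10 drug concentration. GI50, TGI and LC50 were read from these dose-response curves. Subpanel MID values were divided into the full-panel MID to give selectivity ratios.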

DU-145 = test: Cytotoxicity against human DU145 cells after 72 hrs by MTT assay; type: functional, cell-based; settings: DU-145, 72 h
How it was run: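 DU-145 cells grown in RPMI-1640 with 5% heat-inactivated fetal calf serum at 37 °C, 5% CO2. About 2×10^3 cells per well were seeded and incubated for 24 h. Compounds were dissolved in DMSO freshly and diluted into medium (vehicle 0.1% DMSO), then cells were exposed for 72 h. MTT was added for 3 h at 37 °C and absorbance read at 570 nm.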

HL-60(TB) = test: Cytotoxicity against human HL-60(TB) cells assessed as cell growth at 10 uM after 48 hrs by SRB assay relative to control; type: functional; settings: HL-60, 48 h, read-out: Activity
How it was run: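 NCI Developmental Therapeutics Program 60-cell-line screen, first stage: a single dose of 10 μM against the panel, reported as percentage growth.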

K562 = test: Cytotoxicity against human K562 cells assessed as cell growth at 10 uM after 48 hrs by SRB assay relative to control; type: functional; settings: K562, 48 h, read-out: Activity; how it was run: as §1
MOLT-4 = test: Cytotoxicity against human MOLT4 cells assessed as cell growth at 10 uM after 48 hrs by SRB assay relative to control; type: functional; settings: MOLT-4, 48 h, read-out: Activity; how it was run: as §2
SR = test: Cytotoxicity against human SR cells assessed as cell growth at 10 uM after 48 hrs by SRB assay relative to control; type: functional; settings: read-out: Activity; how it was run: as §3
[2] = Cytotoxicity against human EKVX cells assessed as cell growth at 10 uM after 48 hrs by SRB assay relative to control; type: functional; settings: read-out: Activity; how it was run: as §1
NCI-H23 = test: Cytotoxicity against human NCI-H23 cells assessed as cell growth at 10 uM after 48 hrs by SRB assay relative to control; type: functional; settings: NCI-H23, 48 h, read-out: Activity; how it was run: as §2
HCC 2998 = test: Cytotoxicity against human HCC2998 cells assessed as cell growth at 10 uM after 48 hrs by SRB assay relative to control; type: functional; settings: HCC 2998, 48 h, read-out: Activity; how it was run: as §1
HT-29 = test: Cytotoxicity against human HT-29 cells assessed as cell growth at 10 uM after 48 hrs by SRB assay relative to control; type: functional; settings: HT-29, 48 h, read-out: Activity; how it was run: as §1
SF-295 = test: Cytotoxicity against human SF295 cells assessed as cell growth at 10 uM after 48 hrs by SRB assay relative to control; type: functional; settings: SF-295, 48 h, read-out: Activity; how it was run: as §2
SNB-19 = test: Cytotoxicity against human SNB19 cells assessed as cell growth at 10 uM after 48 hrs by SRB assay relative to control; type: functional; settings: SNB-19, 48 h, read-out: Activity; how it was run: as §3
SNB-75 = test: Cytotoxicity against human SNB75 cells assessed as cell growth at 10 uM after 48 hrs by SRB assay relative to control; type: functional; settings: SNB-75, 48 h, read-out: Activity; how it was run: as §3
U-251 = test: Cytotoxicity against human U251 cells assessed as cell growth at 10 uM after 48 hrs by SRB assay relative to control; type: functional; settings: U-251, 48 h, read-out: Activity; how it was run: as §3
LOX IMVI = test: Cytotoxicity against human LOXIMVI cells assessed as cell growth at 10 uM after 48 hrs by SRB assay relative to control; type: functional; settings: read-out: Activity; how it was run: as §1
PC-3 [3] = test: Cytotoxicity against human PC3 cells assessed as cell growth at 10 uM after 48 hrs by SRB assay relative to control; type: functional; settings: PC-3, 48 h, read-out: Activity; how it was run: as §2
BT-549 = test: Cytotoxicity against human BT549 cells assessed as cell growth at 10 uM after 48 hrs by SRB assay relative to control; type: functional; settings: BT-549, 48 h, read-out: Activity; how it was run: as §1

Compound	growth at 10 µM (Malme-3M) [%]	growth at 10 µM (M14) [%]	growth at 10 µM (UACC-62) [%]	growth at 10 µM (OVCAR-3) [%]	growth at 10 µM (SK-OV-3) [%]	growth at 10 µM (786-0) [%]	growth at 10 µM (A498) [%]	growth at 10 µM (SN12C) [%]	growth at 10 µM (TK-10) [%]	growth at 10 µM (T47D) [%]	growth at 10 µM (MDA-MB-468) [%]	pIC50 (PC-3 [1])	pIC50 (DU-145)	growth at 10 µM (HL-60(TB)) [%]	growth at 10 µM (K562) [%]	growth at 10 µM (MOLT-4) [%]	growth at 10 µM (SR) [%]	growth at 10 µM [2] [%]	growth at 10 µM (NCI-H23) [%]	growth at 10 µM (HCC 2998) [%]	further results
O=C1c2ccccc2C(=O)c2c1ccc1nsnc21	-71.6	74.5	-82.3	-15.5	101	-26	130	-73.3	97	-45.5	-73.2	5.60	5.13	-21.8	49.6	-40.1	4.96	103	16.1	-0.74	growth at 10 µM (MDA-MB-435): -87.9%; growth at 10 µM (OVCAR-5): -20.1%; growth at 10 µM (HT-29): 117%; growth at 10 µM (SF-295): 126%; growth at 10 µM (SNB-19): 79%; growth at 10 µM (SNB-75): 79%; growth at 10 µM (U-251): -89.3%; growth at 10 µM (LOX IMVI): -50.6%
O=C1c2ccccc2C(=O)c2c1cc(Cl)c1nsnc21	97.1	103	72.9	49.9	109	102	93.8	71.9	134	-54.6	-88.3	4.87	5.18	1.87	2.44	-34.1	-23.9	82.2	75	106	growth at 10 µM (PC-3 [3]): 23.5%; growth at 10 µM (BT-549): 102%; growth at 10 µM (SF-295): 109%; growth at 10 µM (SNB-19): 106%; growth at 10 µM (SNB-75): 85.2%; growth at 10 µM (U-251): 29.2%; growth at 10 µM (LOX IMVI): 10.2%
CSc1ccc(Sc2cc3c(c4nsnc24)C(=O)c2ccccc2C3=O)cc1	105	108	111	103	102	110	56	98	128	86.6	82.2	< 4.82	< 4.82	105	67.5	59.9	96.3	114	81.5	111	growth at 10 µM (MDA-MB-435): 118%; growth at 10 µM (OVCAR-5): 108%; growth at 10 µM (PC-3 [3]): 78.4%; growth at 10 µM (BT-549): 108%; growth at 10 µM (HT-29): 102%; growth at 10 µM (SF-295): 98.9%; growth at 10 µM (SNB-19): 102%; growth at 10 µM (SNB-75): 75.1%; growth at 10 µM (U-251): 104%; growth at 10 µM (LOX IMVI): 69%
